Assay results published in ChEMBL document CHEMBL1144221, “Novel naphthoquinone and quinolinedione inhibitors of CDC25 phosphatase activity with antiproliferative properties” (Bioorg Med Chem, 2008).

What was measured:
[1] = target: T1, M-phase inducer phosphatase 2 (Homo sapiens, UniProt P30305); assay: Inhibition of human recombinant CDC25B
T1 sequence (P30305 whole entry): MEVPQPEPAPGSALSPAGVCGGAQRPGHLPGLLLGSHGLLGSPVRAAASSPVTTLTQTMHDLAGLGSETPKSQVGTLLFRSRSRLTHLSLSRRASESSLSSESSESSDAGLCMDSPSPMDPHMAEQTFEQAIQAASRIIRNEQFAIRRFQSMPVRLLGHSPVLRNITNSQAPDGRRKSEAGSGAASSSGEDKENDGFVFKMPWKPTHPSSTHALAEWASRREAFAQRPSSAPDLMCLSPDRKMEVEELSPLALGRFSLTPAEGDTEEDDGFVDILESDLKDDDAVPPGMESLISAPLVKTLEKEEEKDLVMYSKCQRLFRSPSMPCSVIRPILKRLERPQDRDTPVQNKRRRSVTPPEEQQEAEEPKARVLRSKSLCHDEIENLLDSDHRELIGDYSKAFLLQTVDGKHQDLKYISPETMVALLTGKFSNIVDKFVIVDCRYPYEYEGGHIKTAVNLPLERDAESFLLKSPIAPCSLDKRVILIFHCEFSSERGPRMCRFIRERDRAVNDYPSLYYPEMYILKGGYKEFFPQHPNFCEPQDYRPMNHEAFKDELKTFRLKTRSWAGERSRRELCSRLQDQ

[2] = target: T1, M-phase inducer phosphatase 2; assay: Inhibition of human recombinant fused MBP-CDC25B3
[3] = test system: HeLa; assay: Cytotoxicity against human HeLa cells after 96 h by WST1 colorimetric assay
[4] = test system: HeLa; assay: Antiproliferative activity against human HeLa cells after 10 days by clonogenic assay; assay type: functional, cell-based; conditions: 240 h
In short: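 HeLa cells seeded at 100 cells/well, grown 24 h at 37 °C in 5% CO₂, then given medium with inhibitor at increasing concentrations (up to 100 µM) for 10 days. Colonies were fixed in 10% formaldehyde, stained with crystal violet and counted to get plating efficiency. IC50 was taken from the dose-response curve.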

[5] = test system: HeLa; assay: Cell cycle arrest in asynchronous human HeLa cells assessed as accumulation at G0/G1 phase at 10 uM after 24 hrs by flow cytometry; assay type: functional
In short: (§1)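 Asynchronous HeLa cells grown 24 h, then treated 24 h at 10 or 50 µM. Cells were trypsinized, fixed in cold ethanol and permeabilized with 0.25% Triton X-100. They were stained with anti-H3P/Alexa 488 antibody, treated with RNase and stained with propidium iodide (10 µg/mL). Flow cytometry gave the percentage of cells in G0/G1, S and G2/M. Three independent runs; DMSO served as negative control.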

[6] = test system: HeLa; assay: Cell cycle arrest in asynchronous human HeLa cells assessed as accumulation at S phase at 10 uM after 24 hrs by flow cytometry; assay type: functional; in short: as §1
[7] = test system: HeLa; assay: Cell cycle arrest in asynchronous human HeLa cells assessed as accumulation at G2/M phase at 10 uM after 24 hrs by flow cytometry; assay type: functional; in short: as §1

**Q.** With C[C@@]12CCCc3coc(c31)C(=O)c1cc3c(cc12)C(=O)C1=C(NCCS1(=O)=O)C3=O [ADOCIAQUINONE B] as the compound, how does the IC50 [1] read?
**A.** Its IC50 is 0.07 µM.

**Q.** O=C1C(Br)=C(Br)C(=O)c2ncccc21 was tested. Which IC50 [2] did it give?
**A.** The IC50 was 5.3 µM.

**Q.** And the IC50 [3]?
**A.** Its IC50 is 21.5 µM.

**Q.** How did the IC50 [1] turn out when O=C(CSC1=C(SCC(=O)OCc2ccccc2)C(=O)c2ccccc2C1=O)OCc1ccccc1 was run?
**A.** The IC50 was 3.4 µM.

**Q.** What does the source list for O=C1C(SCCO)=C(SCCO)C(=O)c2ccccc21?
**A.** IC50 [4]: 8.5 µM; Activity [5]: 56%; Activity [6]: 25%; Activity [7]: 19%; IC50 [3]: 10.8 µM
